Laboratory results published in ChEMBL document CHEMBL1138224, “Design, synthesis, and biological evaluation of peptidomimetic inhibitors of factor XIa as novel anticoagulants” (J Med Chem, 2006).
Calls of active or inactive are those of the source. No cut-off for these calls is given here.

What was measured:
Homo sapiens [1] = species: Homo sapiens; experiment: Selectivity for factor 11a over factor 10a
Summary of the method: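 Fold selectivity compared IC50s against factor XIa and factor Xa, both in Tris-HCl/NaCl/Tween 20 buffer at pH 7.4. FXIa: Glp-Pro-Arg-AMC, 50 nM enzyme, 50 µM substrate, 15-30 min at 30 °C. FXa: H-Pro-Phe-Arg-AMC at twice those concentrations, 60 min.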

Rattus norvegicus = experiment: Efficacy in rat venous thrombosis model assessed as reduction in thrombus weight at 0.25 mg/kg, iv; type: functional, organism-based; parameters: dose 0.25 mg/kg
Summary of the method: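 Intravenous infusion at 0.0625 or 0.25 mg/kg in 0.1 M NaOAc pH 4.0 vehicle, started 5 min before induction; clot isolated and weighed 10 min postchallenge. n = 9; Tukey-Kramer test versus vehicle.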

Homo sapiens [2] = species: Homo sapiens; experiment: Selectivity for factor 11a over thrombin
Summary of the method: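 IC50s against factor XIa and thrombin were compared as fold selectivity. Both enzymes used Glp-Pro-Arg-AMC, with 50 nM enzyme and 50 µM substrate in Tris-HCl/NaCl/0.02% Tween 20 at pH 7.4. Ten-point endpoint assays ran for 15-30 min at 30 °C with AMC fluorescence read at 355/460 nm. IC50 came from a one-site dose-response fit.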

Trypsin = Trypsin (Homo sapiens, UniProt P07477+P07478+P35030); experiment: Inhibition of trypsin; type: protein assay
Summary of the method: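 Trypsin activity was read with the fluorogenic substrate Glp-Pro-Arg-AMC. Conditions were 50 nM enzyme and 50 µM substrate in 100 mM Tris-HCl, 200 mM NaCl and 0.02% Tween 20 at pH 7.4. Ten-point dose-response endpoints were taken after 15-30 min at 30 °C. Released AMC was read at ex 355/em 460 nm, and IC50 came from a one-site nonlinear least-squares fit.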

Plasma [3] = experiment: Anticoagulant activity in human plasma measured by activated […] time; type: functional
Summary of the method: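 Activated partial thromboplastin time in human plasma. Plasma was incubated with compound for 2 min. aPTT reagent was added and incubated 3 min. Prewarmed 30 mM CaCl2 was added and clotting was read up to 300 s. The concentration doubling clotting time was taken from the dose-response curve.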

Plasma [4] = experiment: Anticoagulant activity in human plasma measured by prothrombin time; type: functional
Summary of the method: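 Human plasma with compound prewarmed 3 min at 37 °C, then prewarmed thromboplastin reagent containing calcium added; clotting read over 300 s. Concentration doubling clotting time (2× PT) derived from dose-response curve.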

Prothrombin = Prothrombin (Homo sapiens, UniProt P00734); experiment: Inhibition of thrombin
Coagulation factor XI = Coagulation factor XI (Homo sapiens, UniProt P03951); experiment: Inhibition of factor 11a
Coagulation factor X = Coagulation factor X (Homo sapiens, UniProt P00742); experiment: Inhibition of factor 10a
Sequence of Coagulation factor X (P00742 41-179 limits assumed): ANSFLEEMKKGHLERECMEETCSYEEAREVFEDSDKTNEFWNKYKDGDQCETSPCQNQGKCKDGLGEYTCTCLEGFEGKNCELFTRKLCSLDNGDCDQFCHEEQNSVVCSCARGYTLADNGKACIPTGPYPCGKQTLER
Sequence of Coagulation factor X (P00742 235-488 limits assumed): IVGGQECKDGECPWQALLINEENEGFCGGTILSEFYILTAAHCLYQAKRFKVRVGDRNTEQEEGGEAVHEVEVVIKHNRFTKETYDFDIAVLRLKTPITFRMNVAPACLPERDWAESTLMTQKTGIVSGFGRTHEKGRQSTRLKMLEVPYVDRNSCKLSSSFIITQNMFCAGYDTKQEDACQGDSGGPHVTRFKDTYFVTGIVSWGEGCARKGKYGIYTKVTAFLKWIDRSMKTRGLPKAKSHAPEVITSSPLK

Sequence of Coagulation factor XI (P03951 19-387 limits assumed): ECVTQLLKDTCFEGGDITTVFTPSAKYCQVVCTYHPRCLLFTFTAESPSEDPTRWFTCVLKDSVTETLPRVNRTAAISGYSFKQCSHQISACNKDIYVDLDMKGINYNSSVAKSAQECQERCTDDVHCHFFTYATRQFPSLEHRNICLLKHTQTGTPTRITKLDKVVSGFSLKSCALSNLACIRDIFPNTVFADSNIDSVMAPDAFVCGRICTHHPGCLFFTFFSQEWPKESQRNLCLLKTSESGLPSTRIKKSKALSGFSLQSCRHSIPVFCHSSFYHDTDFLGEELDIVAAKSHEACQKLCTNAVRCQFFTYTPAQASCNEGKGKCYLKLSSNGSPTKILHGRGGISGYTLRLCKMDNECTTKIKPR
Sequence of Coagulation factor XI (P03951 388-625 limits assumed): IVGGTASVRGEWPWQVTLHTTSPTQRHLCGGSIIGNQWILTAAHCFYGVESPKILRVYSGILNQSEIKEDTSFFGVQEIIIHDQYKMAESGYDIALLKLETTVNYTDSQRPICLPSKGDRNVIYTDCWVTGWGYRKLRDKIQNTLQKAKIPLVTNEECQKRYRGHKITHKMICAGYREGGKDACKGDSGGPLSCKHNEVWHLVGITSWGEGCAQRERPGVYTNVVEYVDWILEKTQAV

| Structure (SMILES) | IC50 (Prothrombin) | IC50 (Coagulation factor XI) | IC50 (Coagulation factor X) | also measured |
| --- | --- | --- | --- | --- |
| CC(C)[C@H](NC(=O)[C@H](Cc1ccc(O)cc1)NC(=O)N[C@H](C)c1ccc(Br)cc1)C(=O)N[C@@H](CCCNC(=N)N)C(=O)c1nccs1 | – | – | – | Selectivity ratio (Homo sapiens [1]): 267; Activity (Rattus norvegicus): Active; Selectivity ratio (Homo sapiens [2]): 340; IC50 (Trypsin): 12 nM; 2aPTT (Plasma [3]): 2.4 µM; 2PT (Plasma [4]): 25 µM |
| CC(C)[C@H](NC(=O)[C@H](Cc1cccnc1)NC(=O)N[C@H](C)c1ccc(F)cc1)C(=O)N[C@@H](CCCN=C(N)N)C(=O)c1nccs1 | 523 nM | 28 nM | – | – |
| CC(C)C[C@H](NC(=O)NCc1ccc(Cl)c(Cl)c1)C(=O)N[C@H](C(=O)N[C@@H](CCCN=C(N)N)C(=O)c1nccs1)C(C)C | 876 nM | 63 nM | > 20000 nM | – |
| CC(C)[C@H](NC(=O)[C@H](Cc1ccccc1)NNC(=O)NCc1ccc(F)cc1)C(=O)N[C@@H](CCCNC(=N)N)C(=O)c1nccs1 | 4300 nM | 160 nM | – | – |
| CC(C)C[C@H](NC(=O)NC(C)c1ccc(Br)cc1)C(=O)N[C@H](C(=O)N[C@@H](CCCNC(=N)N)C(=O)c1nccs1)C(C)C (stereo not given in full) | 1400 nM | 10 nM | 15000 nM | Selectivity ratio (Homo sapiens [1]): 1500; Selectivity ratio (Homo sapiens [2]): 140 |
| CC(C)[C@H](NC(=O)[C@H](Cc1ccccc1)NNC(=O)c1ccco1)C(=O)N[C@@H](CCCNC(=N)N)C(=O)c1nccs1 | – | 2200 nM | – | – |
| CC(C)C[C@H](NC(=O)NCc1ccc(Cl)cc1Cl)C(=O)N[C@H](C(=O)N[C@@H](CCCN=C(N)N)C(=O)c1nccs1)C(C)C | 386 nM | 45 nM | 13000 nM | – |
| CC(C)[C@H](NC(=O)[C@H](Cc1ccccc1)NNC(=O)Nc1ccccc1)C(=O)N[C@@H](CCCNC(=N)N)C(=O)c1nccs1 | 935 nM | 1920 nM | > 20000 nM | – |
| CC(C)C[C@H](NC(=O)NCc1ccc(Cl)c(Cl)c1)C(=O)N[C@H](C(=O)N[C@@H](CCCN=C(N)N)C(=O)c1nccs1)C(C)(C)C | 12000 nM | 9200 nM | > 200000 nM | – |
| CC(C)[C@H](NC(=O)[C@H](Cc1cccnc1)NC(=O)N[C@H](C)c1ccc(Br)cc1)C(=O)N[C@@H](CCCNC(=N)N)C(=O)c1nccs1 | 1400 nM | 12 nM | 1400 nM | Selectivity ratio (Homo sapiens [1]): 200; 2aPTT (Plasma [3]): 2.4 µM; 2PT (Plasma [4]): 31 µM |
| CC(C)C[C@H](NC(=O)NCc1ccc(F)cc1)C(=O)N[C@H](C(=O)N[C@@H](CCCNC(=N)N)C(=O)c1nccs1)C(C)C | 3100 nM | 114 nM | > 20000 nM | – |
| CCOC(=O)C(CC(C)C)NC(=O)NN[C@@H](Cc1ccccc1)C(=O)N[C@H](C(=O)N[C@@H](CCCNC(=N)N)C(=O)c1nccs1)C(C)C (stereo not given in full) | 2100 nM | 403 nM | 15400 nM | – |
| CC(C)C[C@H](NC(=O)OCc1ccccc1)C(=O)N[C@H](C(=O)N[C@@H](CCCN=C(N)N)C(=O)c1nccs1)C(C)C | – | 356 nM | – | – |
| CC(C)[C@H](NC(=O)[C@H](CCCN=C(N)N)NC(=O)N[C@H](C)c1ccc(Br)cc1)C(=O)N[C@@H](CCCN=C(N)N)C(=O)c1nccs1 | 440 nM | 7 nM | 250 nM | – |
| CC(C)C[C@H](NC(=O)NCc1ccc(Cl)c(Cl)c1)C(=O)N[C@@H](Cc1ccccc1)C(=O)N[C@@H](CCCN=C(N)N)C(=O)c1nccs1 | 27000 nM | 710 nM | 8500 nM | – |
| CC(C)C[C@H](NC(=O)NCc1ccccc1)C(=O)N[C@H](C(=O)N[C@@H](CCCNC(=N)N)C(=O)c1nccs1)C(C)C | 2800 nM | 136 nM | > 20000 nM | – |
